The record followed here is ChEMBL document CHEMBL1154512, “PA-824 kills nonreplicating Mycobacterium tuberculosis by intracellular NO release” (2008).

SMILES strings stand for the structures. Calls of active or inactive are those of the source. No cut-off for these calls is given here.

Experiment [1] concerns Mycobacterium tuberculosis. In words: Induction of nitrous acid production in NRP2 phase Mycobacterium bovis BCG assessed as ratio of Vmax to Km under hypoxic non replicating condition. It is filed as functional, variant bovis BCG. The method, boiled down:
(§1)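 NO release measured inside BCG cells preloaded with the NO-specific fluorescent probe DAF-FM diacetate and then treated with compound. Fluorescence (RFU) followed over time. Rate expressed as apparent Vmax/Km, i.e. RFU per hour divided by an intracellularly measured Km (RFU hr–1 μM–1).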

Experiment [2] concerns Mycobacterium tuberculosis. Description: Induction of nitrous acid production in NRP2 phase Mycobacterium bovis BCG at 1.85 uM to 100 uM after 2 days under hypoxic non replicating condition in presence of DAF-FM diacetate. The experiment is classed as functional, organism-based. As to conditions: variant bovis BCG.
The subject of experiment [3] is Mycobacterium tuberculosis. Description: Induction of nitrous acid production in NRP2 phase Mycobacterium bovis BCG under aerobic condition in presence of DAF-FM diacetate. The experiment is classed as functional, organism-based. As to conditions: variant bovis BCG. The method, boiled down:
as §1

For experiment [4], the system named is Mycobacterium tuberculosis. Description: Induction of nitrous acid production in NRP2 phase Mycobacterium bovis BCG at 20 uM by fluorescence quenching measurement in presence of C-PTIO. The experiment is classed as functional, organism-based. As to conditions: variant bovis BCG. The method, boiled down:
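BCG cells preloaded with DAF-FM diacetate were treated with 20 μM nitroimidazole in the presence of increasing concentrations of the NO scavenger C-PTIO. NO read as fluorescence. Three independent replicates, error as SD.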

As for `CCCCc1ccc(CN[C@@H]2COc3nc([N+](=O)[O-])cn3C2)cc1`, in experiment [1], the Ratio came out at 4.7.

Consider `O=[N+]([O-])c1cn2c(n1)OC[C@@H](NCc1ccc(OCc3ccc(OC(F)(F)F)cc3)cc1)C2`, for which the Ratio in experiment [1] came to 76.9.

On to `O=[N+]([O-])c1cn2c(n1)NC[C@@H](OCc1ccc(OC(F)(F)F)cc1)C2`, for which the Ratio in experiment [1] is recorded as 4.8.

In the case of `O=[N+]([O-])c1cn2c(n1)OC[C@@H](OCc1ccc(OC(F)(F)F)cc1)C2` [PRETOMANID], the Ratio in experiment [1] amounted to 12.5. In addition, the result in experiment [2] and in experiment [3] was Active. In addition, the result in experiment [4] was inactive.

As to `O=[N+]([O-])c1cn2c(n1)OC[C@@H](NCCCCc1ccc(OC(F)(F)F)cc1)C2`, the Ratio in experiment [1] turned out to be 71.6.

Turning to `O=[N+]([O-])c1cn2c(n1)OC[C@@H](NCc1ccc(OC(F)(F)F)cc1)C2`, the Ratio in experiment [1] worked out at 10.1.

Regarding `O=[N+]([O-])c1cn2c(n1)OC[C@@H](NCCc1ccc(OC(F)(F)F)cc1)C2`, in experiment [1], the Ratio came to 28.7.

As for `O=[N+]([O-])c1cn2c(n1)OC[C@@H](NCCCc1ccc(OC(F)(F)F)cc1)C2`, the Ratio in experiment [1] came out at 60.1.
